Laboratory results reported in ChEMBL document CHEMBL1152148, “Exploring 8-benzyl pteridine-6,7-diones as inhibitors of glutamate racemase (MurI) in gram-positive bacteria” (Bioorg Med Chem Lett, 2008).
Converted amounts (≈) assume the structure as drawn.

Legend:
Glutamate racemase = target: T1, Glutamate racemase (Enterococcus faecalis (strain ATCC 700802 / V583), UniProt Q836J0); experiment: Inhibition of Enterococcus faecalis murI assessed as effect on conversion of D-glutamate to L-glutamate at pH 8.0 by HPLC
T1 sequence (Q836J0 whole entry): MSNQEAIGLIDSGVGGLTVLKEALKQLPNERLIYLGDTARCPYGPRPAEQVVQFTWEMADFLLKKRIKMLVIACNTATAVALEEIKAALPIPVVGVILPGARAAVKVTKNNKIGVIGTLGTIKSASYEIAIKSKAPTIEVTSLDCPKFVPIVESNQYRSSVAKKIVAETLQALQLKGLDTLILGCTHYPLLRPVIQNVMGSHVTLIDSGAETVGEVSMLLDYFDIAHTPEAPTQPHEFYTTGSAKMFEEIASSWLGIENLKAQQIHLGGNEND
How it was run: (§1)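 IC50 determined against the MurI isozyme at pH 8 in Tris buffer containing polyethylene glycol, dithiothreitol and D-glutamate substrate. Conversion of D- to L-glutamate was followed by HPLC, with chiral separation of the glutamate enantiomers on a D-penicillamine column.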

[1] = Inhibition of Staphylococcus aureus murI assessed as effect on conversion of D-glutamate to L-glutamate at pH 8.0 by HPLC; how it was run: as §1
[2] = Solubility in Tris buffer at pH 8.0 by nephelometry; assay type: physicochemical
How it was run: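 Solubility was determined by nephelometry in the assay medium.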

Staphylococcus aureus = experiment: Antibacterial activity against Staphylococcus aureus by NCCLS method; assay type: functional
[3] = Inhibition of Enterococcus faecium murI assessed as effect on conversion of D-glutamate to L-glutamate at pH 8.0 by HPLC

Structure (SMILES) | IC50 (Glutamate racemase) [µM] | IC50 [1] [µM] | solubility kinetic [2] [µM] | MIC (Staphylococcus aureus) [µg/mL] | IC50 [3] [µM]
Nc1nc(SCCc2ccccc2)nc2c1[nH]c(=O)c(=O)n2Cc1ccccc1 | 50 | 11 | 3 (≈ 1.22 µg/mL) |  | 
CCCCSc1nc(N)c2[nH]c(=O)c(=O)n(CCCC)c2n1 | 11 |  | 25 (≈ 8.09 µg/mL) | > 64 | 
CCCCSc1nc(N2CCN(C)CC2)c2[nH]c(=O)c(=O)n(Cc3ccc(F)cc3)c2n1 | 6.1 | 21 | 25 (≈ 11.5 µg/mL) | 16 (≈ 34.9 µM) | 
CCCCSc1nc(N)c2[nH]c(=O)c(=O)n(Cc3ccc(F)cc3)c2n1 | 3.5 | 5.1 | 32 (≈ 12 µg/mL) | > 64 | 
Nc1nc(SCc2ccccc2)nc2c1[nH]c(=O)c(=O)n2Cc1ccccc1 | 21 | 7.6 | 3 (≈ 1.17 µg/mL) |  | 
CCCCSc1nc(N)c2ncn(Cc3ccc([N+](=O)[O-])cc3)c2n1 | 7 | > 400 | 10 (≈ 3.58 µg/mL) |  | 18

The next compounds have a lower IC50 (Glutamate racemase) than those just listed; values first:

IC50 (Glutamate racemase) [µM] | IC50 [1] [µM] | solubility kinetic [2] [µM] | MIC (Staphylococcus aureus) [µg/mL] | IC50 [3] [µM] | Structure (SMILES)
0.65 | < 1.5 | 3.1 (≈ 1.32 µg/mL) | > 64 |  | CCCCSc1nc(N)c2[nH]c(=O)c(=O)n(Cc3ccc(Cl)c(Cl)c3)c2n1
1.7 | 14 | 50 (≈ 20.9 µg/mL) | > 64 |  | CCCCSc1nc(N)c2[nH]c(=O)c(=O)n(Cc3cc(OC)cc(OC)c3)c2n1
2.5 | 25 | 50 (≈ 24.4 µg/mL) | 64 (≈ 131 µM) |  | CCCCSc1nc(NCCN2CCOCC2)c2[nH]c(=O)c(=O)n(Cc3ccc(F)cc3)c2n1
2.4 | 6.4 | 25 (≈ 8.94 µg/mL) | > 64 |  | CCCCSc1nc(N)c2[nH]c(=O)c(=O)n(Cc3ccccc3)c2n1
1.9 | 52 | 12 (≈ 4.43 µg/mL) | > 64 |  | Nc1nc(SC2CCCC2)nc2c1[nH]c(=O)c(=O)n2Cc1ccccc1
0.9 | 3.8 | 25 (≈ 9.74 µg/mL) | 8 (≈ 20.5 µM) |  | CCCCSc1nc(NC)c2[nH]c(=O)c(=O)n(Cc3ccc(F)cc3)c2n1
1.5 | 3.1 | 50 (≈ 19.7 µg/mL) | > 64 |  | CCCCSc1nc(N)c2[nH]c(=O)c(=O)n(Cc3c(F)cccc3F)c2n1
2.1 | 4 | 1.6 (≈ 0.69 µg/mL) | > 64 |  | CCCCSc1nc(N2CC(O)C2)c2[nH]c(=O)c(=O)n(Cc3ccc(F)cc3)c2n1
1.1 |  | 0.8 (≈ 0.323 µg/mL) | 4 (≈ 9.91 µM) |  | CCCCSc1nc(N(C)C)c2[nH]c(=O)c(=O)n(Cc3ccc(F)cc3)c2n1
